According to ChEMBL document CHEMBL1629616 (Antimicrob Agents Chemother, 2009):

Key:
Cytochrome P450 2B6 [1] = target: T1, Cytochrome P450 2B6 (Homo sapiens, UniProt P20813); assay: Inhibition of CYP2B6 in human liver microsomes assessed as bupropion 4-hydroxylation after 15 mins
T1 sequence (P20813 whole entry): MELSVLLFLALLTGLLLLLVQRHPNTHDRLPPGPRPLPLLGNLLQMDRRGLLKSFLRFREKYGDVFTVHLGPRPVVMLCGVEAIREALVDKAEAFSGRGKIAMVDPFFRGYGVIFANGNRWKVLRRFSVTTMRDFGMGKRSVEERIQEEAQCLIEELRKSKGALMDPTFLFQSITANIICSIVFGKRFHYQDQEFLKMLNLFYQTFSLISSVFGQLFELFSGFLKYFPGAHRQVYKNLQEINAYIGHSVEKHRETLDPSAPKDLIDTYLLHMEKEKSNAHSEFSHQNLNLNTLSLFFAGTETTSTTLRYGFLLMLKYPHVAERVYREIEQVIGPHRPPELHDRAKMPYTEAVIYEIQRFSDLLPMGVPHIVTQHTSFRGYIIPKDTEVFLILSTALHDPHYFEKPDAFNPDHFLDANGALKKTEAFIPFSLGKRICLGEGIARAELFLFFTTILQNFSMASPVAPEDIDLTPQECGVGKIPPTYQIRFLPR

Cytochrome P450 2B6 [2] = target: T1, Cytochrome P450 2B6; assay: Inhibition of human CYP2B6 expressed in baculovirus assessed as voriconazole N-oxide formation; assay type: ADME
[3] = Inhibition of CYP3A using testosterone as probe; assay type: ADME
CYP2D6 = CYP2D6 (Homo sapiens, UniProt P10635); assay: Inhibition of CYP2D6 in human liver microsomes assessed as dextromethorphan O-demethylation at 100 uM after 30 mins; assay type: ADME, Microsome; settings: probe dextromethorphan (O-demethylation)
Chain of CYP2D6 (P10635 whole entry): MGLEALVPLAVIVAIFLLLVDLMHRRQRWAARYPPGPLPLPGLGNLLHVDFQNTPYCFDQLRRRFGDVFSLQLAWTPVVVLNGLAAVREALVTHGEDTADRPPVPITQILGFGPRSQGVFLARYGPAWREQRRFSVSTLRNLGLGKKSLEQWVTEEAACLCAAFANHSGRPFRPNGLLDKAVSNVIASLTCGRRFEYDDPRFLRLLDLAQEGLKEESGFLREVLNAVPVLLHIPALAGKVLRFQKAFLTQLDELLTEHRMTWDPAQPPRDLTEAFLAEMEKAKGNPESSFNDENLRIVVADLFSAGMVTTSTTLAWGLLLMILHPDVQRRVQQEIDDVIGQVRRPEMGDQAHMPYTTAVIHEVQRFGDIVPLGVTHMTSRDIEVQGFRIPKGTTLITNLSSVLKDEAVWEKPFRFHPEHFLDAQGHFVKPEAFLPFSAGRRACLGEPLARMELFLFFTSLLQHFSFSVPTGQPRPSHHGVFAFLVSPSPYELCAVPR

Cytochrome P450 2B6 [4] = target: T1, Cytochrome P450 2B6; assay: Inhibition of CYP2B6 in human liver microsomes assessed as bupropion 4-hydroxylation after 15 mins by Dixon plot analysis; assay type: ADME, Microsome
CYP2A6 = target: T2, CYP2A6 (Homo sapiens, UniProt P11509); assay: Inhibition of CYP2A6 in human liver microsomes assessed as coumarin 7-hydroxylation at 100 uM after 15 mins; assay type: ADME, Microsome; settings: probe coumarin (7-hydroxylation)
T2 sequence (P11509 whole entry): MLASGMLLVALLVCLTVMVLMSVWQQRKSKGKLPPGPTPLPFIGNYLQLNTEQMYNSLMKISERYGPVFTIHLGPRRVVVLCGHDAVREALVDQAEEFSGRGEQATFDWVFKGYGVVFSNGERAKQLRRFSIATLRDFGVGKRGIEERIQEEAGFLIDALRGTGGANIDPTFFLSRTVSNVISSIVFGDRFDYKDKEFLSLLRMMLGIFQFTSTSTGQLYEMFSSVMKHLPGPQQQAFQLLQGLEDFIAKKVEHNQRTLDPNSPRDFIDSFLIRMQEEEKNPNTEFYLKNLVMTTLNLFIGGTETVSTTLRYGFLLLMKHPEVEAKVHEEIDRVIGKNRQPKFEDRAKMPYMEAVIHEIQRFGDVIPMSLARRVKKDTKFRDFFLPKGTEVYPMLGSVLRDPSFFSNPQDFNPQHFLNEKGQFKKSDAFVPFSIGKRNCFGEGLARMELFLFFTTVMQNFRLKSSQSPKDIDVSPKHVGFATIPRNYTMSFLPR

Cytochrome P450 2B6 [5] = target: T1, Cytochrome P450 2B6; assay: Inhibition of CYP2B6 in human liver microsomes using 8-hydroxyefavirenz as probe after 10 mins; assay type: ADME, Microsome
Cytochrome P450 2B6 [6] = target: T1, Cytochrome P450 2B6; assay: Inhibition of CYP2B6 in human liver microsomes assessed as efavirenz 8-hydroxylation at 10 uM after 60 mins; assay type: ADME, Microsome; settings: 1 h
[7] = Inhibition of CYP3A using midazolam as probe; assay type: ADME
How it was run: (§1)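 1′-Hydroxymidazolam measured by HPLC-UV at 230 nm with desmethyldiazepam internal standard. IC50 from log concentration versus percent activity remaining.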

Cytochrome P450 2B6 [8] = target: T1, Cytochrome P450 2B6; assay: Inhibition of CYP2B6 in human liver microsomes assessed as metabolite formation at 10 uM preincubated for 60 mins; assay type: ADME, Microsome
[9] = Inhibition of CYP3A using felodipine as probe; assay type: ADME
CYP3A = CYP3A (Homo sapiens, UniProt P08684+P20815+P24462+Q9HB55); assay: Inhibition of CYP3A in human liver microsomes assessed as midazolam 1'- hydroxylation after 5 mins; assay type: ADME, Microsome; settings: probe midazolam (1'-hydroxylation)
How it was run: as §1

CYP1A2 = target: T3, CYP1A2 (Homo sapiens, UniProt P05177); assay: Inhibition of CYP1A2 in human liver microsomes assessed as phenacetin O-deethylation at 100 uM after 30 mins; assay type: ADME, Microsome; settings: probe phenacetin (O-deethylation)
T3 sequence (P05177 whole entry): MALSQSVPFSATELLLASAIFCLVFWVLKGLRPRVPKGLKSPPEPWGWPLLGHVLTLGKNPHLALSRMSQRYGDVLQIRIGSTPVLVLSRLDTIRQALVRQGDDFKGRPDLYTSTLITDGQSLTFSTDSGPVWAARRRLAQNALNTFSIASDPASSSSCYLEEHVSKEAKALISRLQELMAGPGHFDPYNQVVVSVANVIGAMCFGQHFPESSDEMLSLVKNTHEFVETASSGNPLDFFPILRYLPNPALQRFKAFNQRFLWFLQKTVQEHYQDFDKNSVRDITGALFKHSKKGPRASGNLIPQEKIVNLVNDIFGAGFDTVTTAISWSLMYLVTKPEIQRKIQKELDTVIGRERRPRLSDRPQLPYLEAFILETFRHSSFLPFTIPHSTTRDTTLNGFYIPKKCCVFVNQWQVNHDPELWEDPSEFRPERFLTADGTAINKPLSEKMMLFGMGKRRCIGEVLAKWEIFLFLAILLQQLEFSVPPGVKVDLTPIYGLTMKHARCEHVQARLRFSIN

Cytochrome P450 2B6 [10] = target: T1, Cytochrome P450 2B6; assay: Inhibition of CYP2B6 in human liver microsomes assessed as 8-hydroxyefavirenz 14-hydroxylation after 10 mins; assay type: ADME, Microsome
Cytochrome P450 2B6 [11] = target: T1, Cytochrome P450 2B6; assay: Inhibition of CYP2B6 in human liver microsomes using efavirenz as probe after 10 mins; assay type: ADME, Microsome
How it was run: (§2)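 Ethyl acetate extraction under alkaline pH; 8-hydroxyefavirenz measured by HPLC-UV at 245 nm with ritonavir internal standard. IC50 from log concentration versus percent activity remaining.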

[12] = Inhibition of CYP3A using nifedipine as probe; assay type: ADME
CYP2C8 = target: T4, CYP2C8 (Homo sapiens, UniProt P10632); assay: Inhibition of CYP2C8 in human liver microsomes assessed as amodiquine N-deethylation at 100 uM after 15 mins; assay type: ADME, Microsome; settings: probe amodiquine (N-deethylation)
T4 sequence (P10632 whole entry): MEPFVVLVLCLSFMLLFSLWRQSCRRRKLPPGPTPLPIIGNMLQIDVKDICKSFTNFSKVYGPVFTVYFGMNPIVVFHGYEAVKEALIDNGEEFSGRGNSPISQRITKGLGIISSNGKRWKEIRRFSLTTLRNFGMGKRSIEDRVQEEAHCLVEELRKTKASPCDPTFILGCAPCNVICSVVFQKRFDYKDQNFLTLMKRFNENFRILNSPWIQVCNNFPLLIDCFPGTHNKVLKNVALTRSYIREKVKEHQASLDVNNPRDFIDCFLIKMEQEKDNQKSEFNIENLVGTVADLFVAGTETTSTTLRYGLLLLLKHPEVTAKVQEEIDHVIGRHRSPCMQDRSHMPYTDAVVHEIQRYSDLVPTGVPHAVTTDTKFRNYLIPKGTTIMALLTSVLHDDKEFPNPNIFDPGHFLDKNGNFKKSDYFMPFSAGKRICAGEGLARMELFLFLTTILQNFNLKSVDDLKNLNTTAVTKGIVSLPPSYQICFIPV

Cytochrome P450 2B6 [13] = target: T1, Cytochrome P450 2B6; assay: Inhibition of CYP2B6 in human liver microsomes at 10 uM preincubated for 5 to 30 mins; assay type: ADME, Microsome
How it was run: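 Efavirenz (final 100 μM) then added and incubated 10 min with cofactors. Activity compared with 0-min controls lacking inhibitor and NADPH.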

Cytochrome P450 2B6 [14] = target: T1, Cytochrome P450 2B6; assay: Inhibition of CYP2B6 in human liver microsomes assessed as efavirenz 8-hydroxylation after 10 mins by Dixon plot analysis; assay type: ADME, Microsome
How it was run: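 8-Hydroxyefavirenz measured by HPLC-UV. Ki from nonlinear regression to competitive, noncompetitive and uncompetitive models, chosen using Dixon plots.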

Cytochrome P450 2B6 [15] = target: T1, Cytochrome P450 2B6; assay: Inhibition of CYP2B6 in human liver microsomes using bupropion as probe after 15 mins
Cytochrome P450 2B6 [16] = target: T1, Cytochrome P450 2B6; assay: Inhibition of CYP2B6 in human liver microsomes assessed as efavirenz 8-hydroxylation after 10 mins; assay type: ADME, Microsome
How it was run: as §2

For `C[C@@H](c1ncncc1F)[C@](O)(Cn1cncn1)c1ccc(F)cc1F` [VORICONAZOLE], the IC50 (Cytochrome P450 2B6 [1]) was 1190 nM, the IC50 (Cytochrome P450 2B6 [2]) was 12200 nM and the IC50 [3] was 54000 nM. The inhibition at 0.5 h, 100 µM (CYP2D6) was < 25%, the Ki (Cytochrome P450 2B6 [4]) was 340 nM and the inhibition at 0.25 h, 100 µM (CYP2A6) was < 25%. The IC50 (Cytochrome P450 2B6 [5]) was 790 nM, the “inhibition (INH)” value (Cytochrome P450 2B6 [6]) was “Not Active” and the IC50 [7] was 10500 nM. For the same molecule, the “inhibition (INH)” value (Cytochrome P450 2B6 [8]) was “Active”, the IC50 [9] was 50000 nM and the IC50 at 5 min (CYP3A) was 2900 nM. The inhibition at 0.5 h, 100 µM (CYP1A2) was < 25%, the IC50 (Cytochrome P450 2B6 [10]) was 790 nM and the IC50 (Cytochrome P450 2B6 [11]) was 1710 nM. For the same molecule, the IC50 [12] was 10500 nM, the inhibition at 0.25 h, 100 µM (CYP2C8) was < 25% and the “inhibition (INH)” value (Cytochrome P450 2B6 [13]) was “Not Active”. The Ki (Cytochrome P450 2B6 [14]) was 400 nM, the IC50 (Cytochrome P450 2B6 [15]) was 1190 nM and the IC50 (Cytochrome P450 2B6 [16]) was 1710 nM.
